Active and inactive are the calls of the source. How the calls were made is not given here.
Key:
Cortical neurone [1] = experiment: Neuroprotective activity against kainate-induced cell damage in mouse primary cortical neurons assessed as reduction in kainate-induced neurofilament loss by measuring increase in MAPK level at 1 uM pretreated followed by kainate challenge measured after 18 hrs by fluorescence assay; assay type: functional, cell-based; settings: in the assay text read “MAP2” for “MAPK”
How it was run: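 Mouse primary cortical neurons cultured as previously described; dendritic processes stained with anti-MAP2 antibody. Cell-profile perimeter measured by image analysis, each condition normalized to kainate-only.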

Cortical neurone [2] = experiment: Neuroprotective activity against kainate-induced cell damage in mouse primary cortical neurons assessed as reversal of kainate-induced reduction in calcium flux by fura-2-AM dye based fluorescence assay; assay type: functional
How it was run: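 Mouse primary cortical neurons loaded with fura-2AM for 45 min, washed, then depolarized with 10 mM KCl to drive Ca2+ entry through voltage-gated calcium channels. Flux read on a plate-based system.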

Cortical neurone [3] = experiment: Neuroprotective activity against kainate-induced cell death in mouse primary cortical neurons by MTT assay; assay type: functional, cell-based
Cortical neurone [4] = experiment: Neuroprotective activity against kainate-induced cell death in mouse primary cortical neurons by cell counting method; assay type: functional, cell-based
Cortical neurone [5] = experiment: Neuroprotective activity against kainate-induced cell death in mouse primary cortical neurons by caspase activation method; assay type: functional, cell-based
Mus musculus [6] = species on record: Mus musculus; experiment: Neuroprotective activity against kainate-induced cell death in mouse primary motor neurons by MTT assay; assay type: functional
Mus musculus [7] = species on record: Mus musculus; experiment: Neuroprotective activity against kainate-induced cell death in mouse primary motor neurons by cell counting method; assay type: functional
Mus musculus [8] = species on record: Mus musculus; experiment: Neuroprotective activity against kainate-induced cell death in mouse primary motor neurons by caspase activation method; assay type: functional

Compound | Activity (Cortical neurone [1]) | Activity (Cortical neurone [2]) | Activity (Cortical neurone [3]) | Activity (Cortical neurone [4]) | Activity (Cortical neurone [5]) | Activity (Mus musculus [6]) | Activity (Mus musculus [7]) | Activity (Mus musculus [8])
N=c1sc2cc(OC(F)(F)F)ccc2n1CCn1cc(-c2ccc(C(F)(F)F)cc2)nn1 | inactive | Active | inactive | inactive | inactive | inactive | inactive | inactive
COc1ccccc1-c1cn(CCn2c(=N)sc3cc(OC(F)(F)F)ccc32)nn1 | inactive | Active | inactive | inactive | inactive | inactive | inactive | inactive
N=c1sc2cc(OC(F)(F)F)ccc2n1CCn1cc(CCc2ccccc2)nn1 | inactive | Active | inactive | inactive | inactive | inactive | inactive | inactive
N=c1sc2cc(OC(F)(F)F)ccc2n1CCn1cc(-c2ccc(F)c(F)c2)nn1 | inactive | Active | inactive | inactive | inactive | inactive | inactive | inactive
N#Cc1ccc(-c2cn(CCn3c(=N)sc4cc(OC(F)(F)F)ccc43)nn2)cc1 | inactive | Active | inactive | inactive | inactive | inactive | inactive | inactive
N=c1sc2cc(OC(F)(F)F)ccc2n1CCn1cc(-c2cccc(N)c2)nn1 | inactive | Active | inactive | inactive | inactive | inactive | inactive | inactive
CCCCCCc1ccc(-c2cn(CCn3c(=N)sc4cc(OC(F)(F)F)ccc43)nn2)cc1 | inactive | Active | inactive | inactive | inactive | inactive | inactive | inactive
N=c1sc2cc(OC(F)(F)F)ccc2n1CCn1cc(-c2cccc(F)c2)nn1 | inactive | Active | inactive | inactive | inactive | inactive | inactive | inactive
N=c1sc2cc(OC(F)(F)F)ccc2n1CCn1cc(-c2ccc(N)cc2)nn1 | inactive | Active | inactive | inactive | inactive | inactive | inactive | inactive
CN(C)c1ccc(-c2cn(CCn3c(=N)sc4cc(OC(F)(F)F)ccc43)nn2)cc1 | inactive | Active | inactive | inactive | inactive | inactive | inactive | inactive
N=c1sc2cc(OC(F)(F)F)ccc2n1CCn1cc(-c2ccccc2F)nn1 | inactive | Active | inactive | inactive | inactive | inactive | inactive | inactive
N=c1sc2cc(OC(F)(F)F)ccc2n1CCn1cc(-c2ccc(F)cc2F)nn1 | inactive | Active | inactive | inactive | inactive | inactive | inactive | inactive
N=c1sc2cc(OC(F)(F)F)ccc2n1CCn1cc(C2CCCCC2)nn1 | inactive | Active | inactive | inactive | inactive | inactive | inactive | inactive
Cc1cccc(-c2cn(CCn3c(=N)sc4cc(OC(F)(F)F)ccc43)nn2)c1 | inactive | Active | inactive | inactive | inactive | inactive | inactive | inactive
CC(C)Cc1cn(CCn2c(=N)sc3cc(OC(F)(F)F)ccc32)nn1 | inactive | Active | inactive | inactive | inactive | inactive | inactive | inactive
Cc1ccc(-c2cn(CCn3c(=N)sc4cc(OC(F)(F)F)ccc43)nn2)cc1 | inactive | Active | inactive | inactive | inactive | inactive | inactive | inactive
N=c1sc2cc(OC(F)(F)F)ccc2n1CCn1cc(C2CCCC2)nn1 | inactive | Active | inactive | inactive | inactive | inactive | inactive | inactive
N=c1sc2cc(OC(F)(F)F)ccc2n1CCn1cc(-c2ccc(Cl)cc2)nn1 | inactive | Active | inactive | inactive | inactive | inactive | inactive | inactive
CC(C)(C)c1cn(CCn2c(=N)sc3cc(OC(F)(F)F)ccc32)nn1 | inactive | Active | inactive | inactive | inactive | inactive | inactive | inactive
CC(C)(C)c1ccc(-c2cn(CCn3c(=N)sc4cc(OC(F)(F)F)ccc43)nn2)cc1 | inactive | Active | inactive | inactive | inactive | inactive | inactive | inactive
N=c1sc2cc(OC(F)(F)F)ccc2n1CCn1cc(-c2ccc(C(=O)O)cc2)nn1 | Active | Active | inactive | inactive | inactive | inactive | inactive | inactive
CC(C)CCc1cn(CCn2c(=N)sc3cc(OC(F)(F)F)ccc32)nn1 | inactive | Active | inactive | inactive | inactive | inactive | inactive | inactive
N=c1sc2cc(OC(F)(F)F)ccc2n1CCn1cc(-c2ccc([N+](=O)[O-])cc2)nn1 | inactive | Active | inactive | inactive | inactive | inactive | inactive | inactive
Cn1cncc1-c1cn(CCn2c(=N)sc3cc(OC(F)(F)F)ccc32)nn1 | inactive | Active | inactive | inactive | inactive | inactive | inactive | inactive
CCOC(=O)c1cn(CCn2c(=N)sc3cc(OC(F)(F)F)ccc32)nn1 | inactive | Active | inactive | inactive | inactive | inactive | inactive | inactive
N=c1sc2cc(OC(F)(F)F)ccc2n1CCn1cc(-c2cccc(C(F)(F)F)c2)nn1 | inactive | Active | inactive | inactive | inactive | inactive | inactive | inactive
N=c1sc2cc(OC(F)(F)F)ccc2n1CCn1cc(-c2cccc(Cl)c2)nn1 | inactive | Active | inactive | inactive | inactive | inactive | inactive | inactive
N=c1sc2cc(OC(F)(F)F)ccc2n1CCn1cc(-c2ccccc2N)nn1 | Active | Active | inactive | inactive | inactive | inactive | inactive | inactive

— ChEMBL document CHEMBL4145631, “Riluzole-Triazole Hybrids as Novel Chemical Probes for Neuroprotection in Amyotrophic Lateral Sclerosis” (ACS Med Chem Lett, 2018)
